Legend:
P388 [1] = test: Ratio of IC50 of P388 cells to that of CPT45 cells; format: functional, Mus musculus
DNA topoisomerase 1 = molecular target: T1, DNA topoisomerase 1 (Homo sapiens, UniProt P11387); test: Topoisomerase I activity for single-strand breaks in the DNA substrate
T1 sequence (P11387 whole entry): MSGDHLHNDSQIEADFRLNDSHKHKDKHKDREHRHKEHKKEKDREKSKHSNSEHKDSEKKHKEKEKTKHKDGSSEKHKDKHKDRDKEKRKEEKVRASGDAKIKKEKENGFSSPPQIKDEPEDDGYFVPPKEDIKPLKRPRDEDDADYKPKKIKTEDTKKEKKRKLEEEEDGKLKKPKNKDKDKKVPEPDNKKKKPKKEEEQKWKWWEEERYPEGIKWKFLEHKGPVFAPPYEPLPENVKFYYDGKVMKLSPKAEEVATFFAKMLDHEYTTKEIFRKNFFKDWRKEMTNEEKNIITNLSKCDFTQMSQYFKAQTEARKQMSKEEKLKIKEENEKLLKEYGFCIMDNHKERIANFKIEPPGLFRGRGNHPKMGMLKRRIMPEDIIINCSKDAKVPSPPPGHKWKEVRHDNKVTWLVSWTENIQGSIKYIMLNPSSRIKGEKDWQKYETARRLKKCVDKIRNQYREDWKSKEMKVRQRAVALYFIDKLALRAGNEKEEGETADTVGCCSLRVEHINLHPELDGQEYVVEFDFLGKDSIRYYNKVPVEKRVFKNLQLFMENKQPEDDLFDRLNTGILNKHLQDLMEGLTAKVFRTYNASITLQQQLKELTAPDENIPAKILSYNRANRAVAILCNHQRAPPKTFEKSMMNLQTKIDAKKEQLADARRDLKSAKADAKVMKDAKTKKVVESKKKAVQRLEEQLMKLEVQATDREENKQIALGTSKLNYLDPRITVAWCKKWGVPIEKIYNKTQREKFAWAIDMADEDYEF
In short: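 Topo I-mediated DNA cleavage assay using covalently closed, supercoiled phage PM2 DNA as substrate; read-out is induction of single-strand breaks.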

P388 [2] = test: Cytotoxic concentration against murine leukemia P388 cells; format: functional, cell-based, Mus musculus
HT-29 [3] = test: Antitumor activity against HT-29 human colon carcinoma xenograft model; Activity expressed as no. of cures by total (8); format: functional
HT-29 [4] = test: In vivo antitumor activity against HT-29 human colon carcinoma xenograft model when administered iv, (1:1:8 cremophor: ethanol: water vehicle) expressed as optimal effect in LCK; format: functional
HT-29 [5] = test: Optimal dose required for antitumor activity against HT-29 human colon carcinoma xenograft model when administered once a day iv dosing every other day for five doses (q2dx5,iv); format: functional
HT-29 [6] = test: Optimal dose required for antitumor activity against HT-29 human colon carcinoma xenograft model when administered once a day iv dosing every other day for five doses (q2dx5,iv); MTD=30 mg.kg/inj; format: functional
HT-29 [7] = test: Optimal dose required for antitumor activity against HT-29 human colon carcinoma xenograft model when administered twice a day iv dosing every other day for five doses (2q2dx5,iv); format: functional

**Q.** What does the source list for O=C1NC(=O)c2c1c1c3ccc(F)cc3[nH]c1c1c2c2ccc(F)cc2n1C1OC(CO)C(F)C(O)C1O (centres undefined)?
**A.** Ratio (P388 [1]): 59; EC50 (DNA topoisomerase 1): 200 nM; IC50 (P388 [2]; Mus musculus, P388): 3 nM

**Q.** For NCC1OC(n2c3cc(F)c(F)cc3c3c4c(c5c6cc(F)c(F)cc6[nH]c5c32)C(=O)NC4=O)C(O)C(O)C1(F)F (centres undefined), which Ratio (P388 [1]) is on record?
**A.** Its Ratio is 16.

**Q.** What about the EC50 (DNA topoisomerase 1) of the same compound?
**A.** Its EC50 is 50 nM.

**Q.** And the IC50 (P388 [2]; Mus musculus, P388)?
**A.** Its IC50 is 60 nM.

**Q.** For O=C1NC(=O)c2c1c1c3cc(F)ccc3[nH]c1c1c2c2cc(F)ccc2n1C1OC(COF)C(F)C(O)C1O (centres undefined), which No. of cures (HT-29 [3]) is on record?
**A.** Its No. of cures is 0.

**Q.** What about the Ratio (P388 [1]) of the same compound?
**A.** Its Ratio is 450.

**Q.** What about the EC50 (DNA topoisomerase 1) of the same compound?
**A.** The EC50 was 410 nM.

**Q.** And the IC50 (P388 [2]; Mus musculus, P388)?
**A.** Its IC50 is 4 nM.

**Q.** And the Activity (HT-29 [4])?
**A.** The Activity was 1.6.

**Q.** What about the Optimal dose (HT-29 [5]) of the same compound?
**A.** Its Optimal dose is 13 mg.kg/inj.

**Q.** Which Ratio (P388 [1]) does the source give for O=C1NC(=O)c2c1c1c3cc(F)ccc3[nH]c1c1c2c2cc(F)ccc2n1C1OC(CO)C(F)(F)C(O)C1O (centres undefined) here?
**A.** The Ratio was 380.

**Q.** And the EC50 (DNA topoisomerase 1)?
**A.** The EC50 was 80 nM.

**Q.** And the IC50 (P388 [2]; Mus musculus, P388)?
**A.** The IC50 was 3 nM.

**Q.** With O=C1NC(=O)c2c1c1c3cc(F)ccc3[nH]c1c1c2c2cc(F)ccc2n1C1OC(CO)C(O)C(O)C1O (centres undefined) as the compound, how does the Ratio (P388 [1]) read?
**A.** The Ratio was 183.

**Q.** What about the EC50 (DNA topoisomerase 1) of the same compound?
**A.** Its EC50 is 240 nM.

**Q.** What about the IC50 (P388 [2]; Mus musculus, P388) of the same compound?
**A.** The IC50 was 18 nM.

**Q.** O=C1NC(=O)c2c1c1c3cc(F)ccc3[nH]c1c1c2c2cc(F)ccc2n1C1OC(CO)C(F)C(O)C1O (centres undefined) was tested. Which No. of cures (HT-29 [3]) did it give?
**A.** Its No. of cures is 2.

**Q.** What about the Ratio (P388 [1]) of the same compound?
**A.** Its Ratio is 380.

**Q.** What about the EC50 (DNA topoisomerase 1) of the same compound?
**A.** The EC50 was 110 nM.

**Q.** And the IC50 (P388 [2]; Mus musculus, P388)?
**A.** The IC50 was 2 nM.

**Q.** And the Activity (HT-29 [4])?
**A.** The Activity was 3.1.

**Q.** What about the Optimal dose (HT-29 [6]) of the same compound?
**A.** Its Optimal dose is 20 mg.kg/inj.

**Q.** Which Ratio (P388 [1]) does the source give for O=C1NC(=O)c2c1c1c3cc(F)c(F)cc3sc1c1c2c2cc(F)c(F)cc2n1C1OC(CF)C(O)C(O)C1O (centres undefined) here?
**A.** The Ratio was 119.

**Q.** And the EC50 (DNA topoisomerase 1)?
**A.** The EC50 was 1500 nM.

**Q.** And the IC50 (P388 [2]; Mus musculus, P388)?
**A.** The IC50 was 52 nM.

**Q.** Which Ratio (P388 [1]) does the source give for O=C1NC(=O)c2c1c1c3cc(F)ccc3[nH]c1c1c2c2cc(F)ccc2n1C1OC(CF)C(O)C(O)C1O (stereo in doubt; 6) here?
**A.** Its Ratio is 98.

**Q.** And the EC50 (DNA topoisomerase 1)?
**A.** The EC50 was 480 nM.

**Q.** What about the IC50 (P388 [2]; p388) of the same compound?
**A.** Its IC50 is 50 nM.

**Q.** How did the No. of cures (HT-29 [3]) turn out when O=C1NC(=O)c2c1c1c3cc(F)c(F)cc3sc1c1c2c2cc(F)c(F)cc2n1C1OC(CO)C(F)C(O)C1O (centres undefined) was run?
**A.** Its No. of cures is 2.

**Q.** What about the Ratio (P388 [1]) of the same compound?
**A.** The Ratio was over 1658.

**Q.** And the EC50 (DNA topoisomerase 1)?
**A.** The EC50 was 40 nM.

**Q.** What about the IC50 (P388 [2]; Mus musculus, P388) of the same compound?
**A.** Its IC50 is 3 nM.

**Q.** What about the Activity (HT-29 [4]) of the same compound?
**A.** The Activity was over 2.3.

**Q.** What about the Optimal dose (HT-29 [7]) of the same compound?
**A.** Its Optimal dose is 11 mg.kg/inj.

**Q.** How did the Ratio (P388 [1]) turn out when O=C1NC(=O)c2c1c1c3cc(F)c(F)cc3sc1c1c2c2cc(F)c(F)cc2n1C1OC(CO)C(F)(F)C(O)C1O (centres undefined) was run?
**A.** Its Ratio is 580.

**Q.** What about the EC50 (DNA topoisomerase 1) of the same compound?
**A.** The EC50 was 500 nM.

**Q.** What about the IC50 (P388 [2]; Mus musculus, P388) of the same compound?
**A.** Its IC50 is 0.4 nM.

**Q.** What does the source list for O=C1NC(=O)c2c1c1c3cc(F)c(F)cc3[nH]c1c1c2c2cc(F)c(F)cc2n1C1OC(CO)C(F)C(O)C1O (centres undefined)?
**A.** Ratio (P388 [1]): 500; EC50 (DNA topoisomerase 1): 750 nM; IC50 (P388 [2]; Mus musculus, P388): 4 nM

**Q.** O=C1NC(=O)c2c1c1c3cc(F)c(F)cc3[nH]c1c1c2c2cc(F)c(F)cc2n1C1OC(CF)C(O)C(O)C1O (centres undefined) was tested. Which Ratio (P388 [1]) did it give?
**A.** Its Ratio is 52.

**Q.** And the EC50 (DNA topoisomerase 1)?
**A.** Its EC50 is 3000 nM.

**Q.** And the IC50 (P388 [2]; Mus musculus, P388)?
**A.** Its IC50 is 34 nM.

**Q.** Which Ratio (P388 [1]) does the source give for O=C1NC(=O)c2c1c1c3cc(F)ccc3sc1c1c2c2cc(F)ccc2n1C1OC(CF)C(O)C(O)C1O (centres undefined) here?
**A.** Its Ratio is 110.

**Q.** And the EC50 (DNA topoisomerase 1)?
**A.** The EC50 was 420 nM.

**Q.** And the IC50 (P388 [2]; Mus musculus, P388)?
**A.** The IC50 was 16 nM.

**Q.** What does the source list for NCC1OC(n2c3ccc(F)cc3c3c4c(c5c6cc(F)ccc6[nH]c5c32)C(=O)NC4=O)C(O)C(O)C1F (centres undefined)?
**A.** Ratio (P388 [1]): 37; EC50 (DNA topoisomerase 1): 70 nM; IC50 (P388 [2]; Mus musculus, P388): 14 nM

**Q.** For O=C1NC(=O)c2c1c1c3cc(F)ccc3[nH]c1c1c2c2cc(F)ccc2n1C1OC(CF)C(O)C(O)C1O (stereo in doubt; 10), which Ratio (P388 [1]) is on record?
**A.** Its Ratio is 110.

**Q.** And the EC50 (DNA topoisomerase 1)?
**A.** The EC50 was 4400 nM.

**Q.** And the IC50 (P388 [2]; p388)?
**A.** The IC50 was 12 nM.

Source: ChEMBL document CHEMBL1143557, “Discovery of a fluoroindolo[2,3-a]carbazole clinical candidate with broad spectrum antitumor activity in preclinical tumor models superior to the marketed oncology drug, CPT-11” (J Med Chem, 2005)
